Bioassay records (PubChem BioAssay)
Mdm2-MdmX inh: inhibitors of human Mdm2-MdmX association, primary screen, cell-based, luminescence, split luciferase, SaOS-2, uHTS. Protein Mdm4 (Homo sapiens) + E3 ubiquitin-protein ligase Mdm2 (Homo sapiens), …. SaOS-2 split-luciferase Mdm2/MdmX complementation. inhibition, % at 8 µM. hit rate 3% among 330,000. AID 485346, 2010;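 active means inhibition of at least 50% at 8 µM in the primary screen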
Target sequence (O15151 whole entry, looked up): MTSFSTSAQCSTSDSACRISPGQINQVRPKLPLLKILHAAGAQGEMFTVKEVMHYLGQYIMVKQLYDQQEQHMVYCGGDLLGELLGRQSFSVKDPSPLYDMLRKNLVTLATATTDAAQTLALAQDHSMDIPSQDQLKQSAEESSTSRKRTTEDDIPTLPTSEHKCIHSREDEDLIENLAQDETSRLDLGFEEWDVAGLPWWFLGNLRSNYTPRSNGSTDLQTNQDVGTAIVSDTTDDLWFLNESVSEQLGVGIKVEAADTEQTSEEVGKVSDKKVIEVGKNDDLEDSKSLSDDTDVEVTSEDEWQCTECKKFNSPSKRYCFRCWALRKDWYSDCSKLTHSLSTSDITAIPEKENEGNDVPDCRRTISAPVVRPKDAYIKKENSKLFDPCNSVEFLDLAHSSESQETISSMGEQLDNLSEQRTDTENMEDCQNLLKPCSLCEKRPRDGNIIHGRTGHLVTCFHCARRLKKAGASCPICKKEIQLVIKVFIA
Target sequence (Q00987 whole entry, looked up): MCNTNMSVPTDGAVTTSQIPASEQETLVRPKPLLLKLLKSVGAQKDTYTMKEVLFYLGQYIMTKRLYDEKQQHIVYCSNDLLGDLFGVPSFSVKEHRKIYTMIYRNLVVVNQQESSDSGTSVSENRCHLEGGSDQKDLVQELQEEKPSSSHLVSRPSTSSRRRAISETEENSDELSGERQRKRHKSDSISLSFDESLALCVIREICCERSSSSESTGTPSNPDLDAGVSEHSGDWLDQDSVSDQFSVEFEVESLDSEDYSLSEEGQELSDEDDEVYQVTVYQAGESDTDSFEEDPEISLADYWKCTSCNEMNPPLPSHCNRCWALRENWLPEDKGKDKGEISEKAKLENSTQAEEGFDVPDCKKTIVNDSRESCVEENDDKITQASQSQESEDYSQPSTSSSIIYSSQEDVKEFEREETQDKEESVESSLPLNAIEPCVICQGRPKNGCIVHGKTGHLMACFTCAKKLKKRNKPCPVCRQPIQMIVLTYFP
CSC inhib: cancer stem cell viability inhibitors, primary screen, luminescence. inhibition, % at 7.5 µM. hit rate 1.1% among 300,000. cancer stem cell-like cells viability; in the data active means inhibition above about 75%; inconclusive means no clear call, values can overlap the other calls; tested in HMLE shEcad cells
T cruzi repl: inhibitors of intracellular T. cruzi growth, primary screen, luminescence, NIH3T3 host cells | inhibition, % (concentration not given with the values) | T. cruzi beta-gal in NIH3T3, 90 h | hit rate 1.4% among 300,000;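 active means mean inhibition across valid replicates above about 55%, limit read from the data; inconclusive means mean below that limit but half or more replicates reach it; inactive means mean below it, under half of replicates reach it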;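 further: signal also drops with host cell toxicity which is not excluded here; 0% = plate median of DMSO wells and 100% = zero luminescence signal; higher percent means less beta-gal luminescence so fewer parasites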
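System – NIH/3T3 host cells with β-galactosidase reporter T. cruzi · Doses – single 50 nL compound addition per well in DMSO · Reagent – 5000 T. cruzi trypomastigotes/well · Medium – Low-serum DMEM with 2% FBS · Timing – ≥90 h infection period, 3 h prior cell attachment · Evaluation – parasite load inhibition, % · Technique – GalScreen luminescence, 60 min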
SKKanGAS inh: S. pyogenes SKKanGAS growth inhibitors in kanamycin, primary screen, streptokinase expression inhibitor project, SKKanGAS strain, BacTiter-Glo luminescence; hit rate 1.3% among 300,000; 6 h; inhibition, % at 7.5 µM; AID 1662, 2009;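 active means mean replicate score, as percent of positive control median, at least 50; inconclusive means mean below 50 but one replicate at or above 50; inactive means mean and every replicate below 50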;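 further: strain carries kanamycin resistance gene driven by streptokinase promoter and grows in 40 µg/ml kanamycin; loss of luminescence reflects streptokinase promoter inhibition or plain growth inhibition; 0% = median of DMSO wells and 100% = positive control at its reference dose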
Calb FLC: C. albicans growth inhibition with fluconazole, primary screen, CaCi-2 strain, Alamar Blue fluorescence; C. albicans CaCi-2 (fluconazole-resistant clinical isolate) + fluconazole, 48 h; hit rate 0.57% among 300,000; growth inhibition, % (concentration not given with the values);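 active means growth inhibition above about 58% in most replicates, limit read from the data, passing the limit was not always enough; inconclusive means exactly half the replicates above a set limit; inactive means most replicates below a set limit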;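 further: all wells also contain fluconazole at 8 µg/ml as a sub-toxic cotreatment; 0% = median of DMSO wells and 100% = median of geldanamycin control wells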
Beta apoptosis: inhibitors of cytokine-induced beta cell apoptosis, primary screen, luminescence; INS-1E cytokine-induced death, ATP luminescence, 48 h; percent of positive-control rescue, neutral wells zero; hit rate 0.8% among 300,000; protection from apoptosis, % (no concentration beside the values);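 active means Every replicate reaches about 75%, or at least half do and their mean reaches it too, limit read from the data; inconclusive means At least half of replicates reach the limit but their mean does not; inactive means Under half of replicates reach the limit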;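 further: 0% = cytokine-treated negative control wells and 100% = positive control rescue; higher means more ATP so stronger rescue from cytokine killing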
Mdm2 MdmX conf: Mdm2-MdmX complex disruptors, retested hits, confirmation, luminescence, single concentration; shares compounds with Mdm2-MdmX inh; Mdm2-MdmX binding, luminescent assay; inhibition, % at 8 µM; hit rate 55% among 10,000; in the data active means inhibition above about 40%
Full FLuc ctr: full-length luciferase signal inhibition, confirmation, counter-screen for Mdm2/MdmX interaction inhibitor project, cell-based, single concentration, SaOS-2. shares compounds with Mdm2-MdmX inh. SaOS-2 full-length luciferase counterscreen, luminescence. inhibition, % at 8 µM. hit rate 77% among 6,200;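 active means mean inhibition at 8 µM reaching about 37%, which flags the compound as non-specific, limit read from the data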;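 further: p53-null SaOS-2 cells with luciferase driven by a doxycycline-inducible promoter; compound on cells about two nights before reading with doxycycline added after day one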
* hit, by the source's call; ? = inconclusive; nt = no result shown. Compounds with a hit are over-represented: about 5.7% of the library has one in this group of screens.

SMILES | Mdm2-MdmX inh | CSC inhib | T cruzi repl | SKKanGAS inh | Calb FLC | Beta apoptosis | Mdm2 MdmX conf | Full FLuc ctr
Cc1ccc(N=C2C(=O)Nc3ccccc32)cc1 | -7 | -2 | -7 | -5 | 0 | -9 | nt | nt
COC(=O)/N=C/c1c(NCc2ccccc2)nc2c(C)cccn2c1=O | 70* | -4 | 20 | -17 | -15 | -6 | 33 | nt
Cc1ccc(-c2nc(-c3ccccn3)no2)cc1 | 86* | 70 | -8 | 59* | -23 | 58 | 86* | 53*
COC(=O)c1c(-c2ccc(OC)cc2)sc2ccccc12 | -30 | 26 | nt | nt | nt | 1 | nt | nt
C[C@H](CO)N1C[C@H](C)[C@@H](CN(C)C(=O)Nc2ccc3c(c2)OCO3)Oc2c(NC(=O)Nc3ccc4c(c3)OCO4)cccc2C1=O | 29 | 3 | nt | nt | nt | -3 | nt | nt
S=C(NCCCc1ccccc1)Nc1ccccc1 | 4 | 3 | nt | nt | -37 | 1 | nt | nt
CCOc1ccc(-c2nn(-c3ccccc3)cc2/C=C2\SC(N)=NC2=O)cc1C | 67* | 33 | 35 | 10 | 3 | 10 | 22 | nt
Cc1onc(-c2c(F)cccc2Cl)c1C(=O)NC(=S)NC1CCS(=O)(=O)C1 (stereo not drawn) | -1 | -6 | -5 | -24 | 2 | 0 | nt | nt
CCN1C(=O)c2cccc3c(S(=O)(=O)N(C(C)=O)c4ccc(OC(C)=O)cc4)ccc1c23 | 61* | 7 | nt | nt | nt | 14 | 1 | nt
FC(F)(F)Sc1ccc(NC(=S)NCc2ccccc2)cc1 | 79* | 54 | 33 | 15 | -35 | 18 | -2 | nt
Cc1ccc(CN=c2c([N+](=O)[O-])nn(-c3cccc(C)c3)n2O)cc1 | -31 | 2 | 31 | 0 | -4 | -8 | nt | nt
O=C(Nc1ccc(Cl)c(Cl)c1)Nc1ccon1 | 56* | 47 | 28 | 67* | 71 | 11 | 66* | 56*
CCn1c(SCC(=O)Nc2cc(C)on2)nnc1-c1ccc(OC)cc1 | 7 | -11 | -6 | 5 | 27 | -12 | nt | nt
CCOC(=O)C1=C(C)NC(C)=C(C(=O)OCC)C1/C=C/c1ccccc1OC | 48 | 13 | 40 | 3 | -10 | -11 | nt | nt
CC(=O)NC(C)(CC(=O)c1ccccc1)c1ccccc1 (stereo not drawn) | 11 | -15 | -11 | -3 | 0 | -4 | nt | nt
COc1cc(/C=C2/SC(=Nc3ccc(O)cc3)NC2=O)cc(OC)c1O | 62* | nt | -13 | 14 | 41 | nt | 61* | 62*
O=C(O)Cc1sc(NC2CCCCC2)nc1-c1ccc(Cl)cc1 | 0 | 3 | 26 | 3 | 5 | 5 | nt | nt
C1CN(CC23CC4CC(CC(C4)C2)C3)CCO1 | 0 | -1 | -7 | 0 | -12 | 0 | nt | nt
CCn1cc(S(=O)(=O)NC2CCCCC2)cn1 | 0 | -1 | -8 | 1 | 2 | -2 | nt | nt
COc1cc(/C=N/NC(=O)c2cc(-c3cccs3)nc3ccccc23)ccc1O | 6 | 22 | -19 | 5 | 4 | 4 | nt | nt
O=C(NCc1ccco1)c1ccc2c(=O)n(-c3ccccc3)c(=S)[nH]c2c1 | 50* | -8 | -11 | -3 | -2 | -1 | -4 | nt
CN(C)S(=O)(=O)Nc1cc(Cl)cc(Cl)c1 | -15 | -6 | 8 | 20 | 7 | nt | nt | nt
CN(Cc1ccccc1)C(=O)CN1CCN(C(c2ccccc2)c2ccccc2)CC1 | 33 | 10 | -2 | 10 | 0 | -11 | nt | nt
CCN(CC)CC(=O)Nc1ccc(-c2nc3cc(NC(=O)CN(CC)CC)ccc3o2)cc1 | 55* | 8 | 38 | 5 | -2 | 6 | 41* | 74*
O=C(Cn1cc(C(F)(F)F)ccc1=O)OCC(=O)c1ccc[nH]1 | 13 | -25 | nt | nt | nt | -2 | nt | nt
SMILES | Mdm2-MdmX inh | CSC inhib | T cruzi repl | SKKanGAS inh | Calb FLC | Beta apoptosis | Mdm2 MdmX conf | Full FLuc ctr
CCN(CC)C(=O)[C@H]1C[C@H](CC(=O)NCC23CC4CC(CC(C4)C2)C3)C(=O)N2CCc3c([nH]c4ccc(Cl)cc34)[C@]12C | 48 | nt | nt | nt | nt | nt | nt | nt
O=C(NCc1ccco1)c1cccc2c1C(=O)c1ccc(N3CCC(Cc4ccccc4)CC3)cc1S2(=O)=O | 15 | nt | nt | nt | nt | 6 | nt | nt
CC(C)(c1ccccc1)c1ccc(OCCCNCCO)cc1 | 54* | 5 | -10 | 2 | nt | nt | 37 | nt
CSCCC(NC(=O)c1ccccc1)C(=O)N/N=C(\C)Cc1ccccc1 (stereo not drawn) | 21 | 12 | nt | nt | -6 | 5 | nt | nt
COc1cc([C@H]2c3[nH]c4ccccc4c3C[C@H]3C(=O)N4[C@@H](c5cc(OC)c(OC)c(OC)c5)c5[nH]c6ccccc6c5C[C@H]4C(=O)N23)cc(OC)c1OC | 79* | -6 | 53 | 15 | 6 | 13 | 29 | nt
CC(=O)Nc1ccc(Nc2cc(C)nc3c(-c4ccc(Cl)cc4)cnn23)cc1 | 81* | nt | 34 | 29 | 0 | 7 | 87* | 156*
CCOc1cc(CNCCc2ccc(S(N)(=O)=O)cc2)ccc1OCc1ccc(Cl)cc1 | 100* | -8 | 43 | 5 | 8 | 105* | 68* | 65*
COC(=O)c1[nH]c2ccc(Br)cc2c1NC(=O)C(C)N1CCN(C2CCCCC2)CC1 (stereo not drawn) | 96* | -2 | 36 | -4 | nt | -13 | 34 | 5
O=C(CN1c2ccccc2Sc2ccccc21)NNC(=S)Nc1ccc(Cl)cc1Cl | 66* | ? | -11 | 111* | -5 | 18 | 6 | nt
COc1ccc2[nH]c3c(c2c1)CCN1C(=O)C(CC(=O)NCCC2=CCCCC2)C[C@H](C(=O)N2CCOCC2)[C@@]31CCC1CCCC1 (stereo partly drawn) | 36 | nt | nt | nt | nt | nt | nt | nt
COc1ccccc1NS(=O)(=O)c1cc(NC(=O)c2cccs2)ccc1N1CCCC1 | -7 | 5 | 14 | 9 | 6 | 38 | nt | nt
O=C(Nc1cccc(Cl)c1)c1ccccc1 | -24 | 8 | nt | nt | nt | 0 | nt | nt
Cc1ccccc1OCC(=O)N/N=C/c1cc2ccccc2nc1Cl | 16 | 6 | 16 | 16 | -2 | -7 | nt | nt
CCN1CCN(c2cc(C)c3cc(NC(=S)N4CCN(c5ccc(F)cc5)CC4)ccc3n2)CC1 | 96* | ? | 36 | -5 | 7 | 8 | 45* | 52*
Cc1ccc(C(=O)C[n+]2ccc(Cc3ccccc3)cc2)cc1 | 52* | 1 | 12 | -4 | 7 | 61 | 44* | 63*
